Measured values as given in ChEMBL document CHEMBL1154734, “Small-sized human immunodeficiency virus type-1 protease inhibitors containing allophenylnorstatine to explore the S2' pocket” (J Med Chem, 2009).
Values after ≈ are worked out from the molar mass of the structure shown.

How the values were obtained:
[1] = biological target: Protease (Human immunodeficiency virus 1) (UniProt Q9YQ12); test: Inhibition of HIV1 recombinant protease at 1 nM after 3 hrs by fluorescence assay
[2] = test system: Human immunodeficiency virus 1; test: Fold resistance, ratio of EC50 for indinavir-resistant HIV1 harboring L10R/M46I/L63P/V82T/I84V mutant protease infected in human MT4 cells to EC50 for HIV1 pNL4-3 infected in human MT4 cells; format: functional
Method in brief: (§1)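 MT-4 cells inoculated with HIV-1 wild-type pNL4-3 or indinavir-resistant IND-R, then given an equal volume of compound in 1% DMSO at several concentrations with 10% fetal bovine serum. Incubated 5 days at 37 °C in CO2, in triplicate. MTT read-out by optical density gave percent cytopathic-effect reduction; EC50 was fitted to a median-effect equation.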

[3] = test system: Human immunodeficiency virus 1; test: Antiviral activity against HIV1 3B infected in human MT4 cells assessed as inhibition of virus-induced cytopathic effect after 5 days by MTT assay; format: functional, organism-based; settings: Human immunodeficiency virus 1, 3B, MT4, 120 h
Method in brief: (§2)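 HIV-1 (IIIB or pNL4-3) inoculated into MT-4 cells. Cultures were treated with an equal volume of a 1% DMSO solution of compound at several concentrations plus 10% fetal bovine serum, then incubated 5 days at 37 °C in CO2, in triplicate. After MTT, optical density gave the percent cytopathic effect reduction. EC50 was fitted to a median-effect equation.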

[4] = biological target: Protease (Human immunodeficiency virus 1) (UniProt Q9YQ12); test: Inhibition of HIV1 recombinant protease at 50 nM after 15 mins by fluorescence assay
Method in brief: (§3)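 Recombinant HIV-1 protease was assayed in MES–NaOH pH 5.5 with DTT, EDTA and NaCl, with inhibitor at 50 nM final (500 nM DMSO stock). The substrate was H-Lys-Ala-Arg-Val-Tyr-Phe(p-NO2)-Glu-Ala-Nle-NH2, and the reaction ran 15 min at 37 °C. It was stopped with 1 N HCl. The N-terminal fragment was quantified by RP-HPLC with fluorescence at ex 275/em 305 nm.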

[5] = test system: Human immunodeficiency virus 1; test: Antiviral activity against indinavir-resistant HIV1 harboring L10R/M46I/L63P/V82T/I84V mutant protease infected in human MT4 cells assessed as inhibition of virus-induced cytopathic effect after 5 days by MTT assay; format: functional, organism-based; settings: Human immunodeficiency virus 1, MT4, 120 h
Method in brief: as §1

[6] = test system: Human immunodeficiency virus 1; test: Antiviral activity against HIV1 pNL4-3 infected in human MT4 cells assessed as inhibition of virus-induced cytopathic effect after 5 days by MTT assay; format: functional, organism-based; settings: Human immunodeficiency virus 1, pNL4-3, MT4, 120 h
Method in brief: as §2

Protease = Protease (Human immunodeficiency virus 1, UniProt Q9YQ12); test: Inhibition of HIV1 recombinant protease after 15 mins by fluorescence assay
[7] = Aqueous solubility in 0.1% TFA after 30 mins by RP-HPLC analysis; format: physicochemical; settings: 0.1% TFA in water
[8] = test system: Human immunodeficiency virus 1; test: Ratio of EC50 for HIV1 pNL4-3 infected in human MT4 cells in presence of 50% human serum to EC50 for HIV1 pNL4-3 infected in human MT4 cells in absence of human serum; format: functional
Method in brief: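 HIV-1 pNL4-3 was inoculated into MT-4 cells, then test compound was added at several concentrations in 1% DMSO with 10% FBS. Cultures were incubated 5 days at 37 °C in CO2, in triplicate, and the cytopathic effect was read by MTT optical density. EC50 was fitted to a median-effect equation with and without 50% human serum. The serum binding effect is their ratio.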

[9] = test system: Human immunodeficiency virus 1; test: Antiviral activity against HIV1 pNL4-3 infected in human MT4 cells assessed as inhibition of virus-induced cytopathic effect after 5 days by MTT assay in absence of human serum; format: functional, organism-based; settings: Human immunodeficiency virus 1, pNL4-3, MT4, 120 h
Method in brief: as §2

[10] = test system: Human immunodeficiency virus 1; test: Antiviral activity against HIV1 pNL4-3 infected in human MT4 cells assessed as inhibition of virus-induced cytopathic effect after 5 days by MTT assay in presence of 50% human serum; format: functional, organism-based; settings: Human immunodeficiency virus 1, pNL4-3, MT4, 120 h
Method in brief: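 MT-4 cells were infected with wild-type HIV-1 (IIIB or pNL4-3) in the presence of 50% human serum. Compound was added at several concentrations from a 1% DMSO solution, and cells were incubated 5 days at 37 °C in triplicate. Cytopathic effect reduction was read by MTT optical density, and EC50 was derived from a median-effect equation fit.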

[11] = test system: Human immunodeficiency virus; test: Inhibition of recombinant HIV protease at 50 nM after 15 mins by fluorescence assay
Method in brief: as §3

Protease (Human immunodeficiency virus 1), sequence (Q9YQ12 as listed by the source): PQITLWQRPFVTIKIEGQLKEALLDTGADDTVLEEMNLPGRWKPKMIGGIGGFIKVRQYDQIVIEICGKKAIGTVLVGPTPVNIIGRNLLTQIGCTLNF
Protease, sequence (Q9YQ12 whole entry): as the sequence (Q9YQ12 as listed by the source) above

With `Cc1c(O)cccc1C(=O)N[C@@H](Cc1ccccc1)[C@H](O)C(=O)N1CSC(C)(C)[C@H]1C(=O)NCc1c(F)cccc1Cl` the inhibition [1] was 50%, the “Ratio EC50” value [2] was 6.3 and the EC50 [3] was 32 nM. The inhibition [4] was 97%, the EC50 [5] was 157 nM and the EC50 [6] was 25 nM.

Compound `C=C(C)CNC(=O)[C@H]1N(C(=O)[C@@H](O)[C@H](Cc2ccccc2)NC(=O)c2cccc(O)c2C)CSC1(C)C` has a Ki (Protease) of 0.19 nM, an inhibition [4] of 98% and an EC50 [6] of 17 nM.

With `C=C(C)CNC(=O)[C@H]1N(C(=O)[C@@H](O)[C@H](Cc2ccccc2)NC(=O)COc2c(C)cc(N)cc2C)CSC1(C)C` the solubility at 0.5 h [7] was 8480 µg/mL (≈ 14.9 mM), the “Ratio EC50” value [8] was 8.2 and the inhibition [1] was 43%. The EC50 [9] was 10 nM, the inhibition [4] was 98% and the EC50 [10] was 82 nM.

In the case of `Cc1ccccc1CNC(=O)[C@H]1N(C(=O)[C@@H](O)[C@H](Cc2ccccc2)NC(=O)c2cccc(O)c2C)CSC1(C)C`, the Ki (Protease) is reported as 0.031 nM, the inhibition [1] is reported as 72% and the “Ratio EC50” value [2] is reported as 1.7. It also gave an EC50 [3] of 33 nM, an inhibition [4] of 99% and an EC50 [5] of 100 nM. The EC50 [6] was 60 nM.

With `Cc1cccc(C)c1CNC(=O)[C@H]1N(C(=O)[C@@H](O)[C@H](Cc2ccccc2)NC(=O)c2cccc(O)c2C)CSC1(C)C` the Ki (Protease) was 0.0024 nM, the inhibition [1] was 82% and the inhibition [4] was 99%.

In the case of `Cc1c(O)cccc1C(=O)N[C@@H](Cc1ccccc1)[C@H](O)C(=O)N1CSC(C)(C)[C@H]1C(=O)NC(C)(C)c1ccccc1`, the EC50 [3] is reported as 123 nM and the inhibition [11] is reported as 82%.
